According to ChEMBL document CHEMBL1240366, “Blockade of X4-tropic HIV-1 cellular entry by GSK812397, a potent noncompetitive CXCR4 receptor antagonist” (Antimicrob Agents Chemother, 2010):
Active and inactive are the calls of the source. The rule behind the calls is not given here.

Tests used:
[1] = Clearance in rat at 1 mg/kg, iv administered as single dose after 24 hrs by liquid chromatography-mass spectroscopy; type: ADME, organism-based; parameters: dose 1 mg/kg, route intravenous; settings: in vivo
Procedure, shortened: (§1)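 Single intravenous dose of 1 mg/kg. Plasma was sampled at serial times over 24 h and measured by LC-MS/MS. Clearance was derived by pharmacokinetic analysis.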

[2] = tested on: Human immunodeficiency virus 1; assay: Antiviral activity against HIV1 isolate 05-121787 assessed as inhibition of viral replication after 7 days by scintillation counting; type: functional, organism-based; settings: Human immunodeficiency virus 1, isolate 05-121787, 168 h
[3] = tested on: Human immunodeficiency virus 1; assay: Antiviral activity against HIV1 isolate 05-121785 assessed as inhibition of viral replication after 7 days by scintillation counting; type: functional, organism-based; settings: Human immunodeficiency virus 1, isolate 05-121785, 168 h
[4] = biological target: C-X-C chemokine receptor type 4 (Homo sapiens) (UniProt P61073); assay: Antagonist activity at human CXCR4 expressed in HEK293 cells assessed as inhibition of SDF1-induced increase in intracellular calcium level treated 15 mins before agonist challenge measured after 1 hr by FLIPR assay relative to control; type: functional, cell-based
Sequence of C-X-C chemokine receptor type 4 (Homo sapiens) (P61073 whole entry): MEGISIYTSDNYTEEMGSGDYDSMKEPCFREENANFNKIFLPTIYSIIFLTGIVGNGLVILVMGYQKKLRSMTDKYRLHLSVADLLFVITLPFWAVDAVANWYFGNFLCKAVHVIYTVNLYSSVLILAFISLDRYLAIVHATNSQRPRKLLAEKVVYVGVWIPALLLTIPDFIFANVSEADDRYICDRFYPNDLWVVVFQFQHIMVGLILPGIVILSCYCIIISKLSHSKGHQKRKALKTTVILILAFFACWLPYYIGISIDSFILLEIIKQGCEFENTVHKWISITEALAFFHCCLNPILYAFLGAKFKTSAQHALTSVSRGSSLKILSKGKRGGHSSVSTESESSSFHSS
Procedure, shortened: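 HEK-293 cells transiently transduced by BacMam with CXCR4 (MOI 50) and chimeric Gqi5 (MOI 12.5), plated 40,000 per well, left 24 h at 37°C for expression. Cells then loaded with calcium dye in DMEM/F-12 containing 2.5 mM probenecid and 0.1% BSA for 1 h at 37°C. Intracellular calcium read by FLIPR. For antagonism, compound was added 15 min before SDF-1, used at an EC80 concentration.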

[5] = biological target: C-X-C chemokine receptor type 4 (Homo sapiens) (UniProt P61073); assay: Inhibition of CXCR4-mediated chemotaxis in SDF1-stimulated human U937 cells treated 15 mins before SDF1 challenge measured after 2 hrs by luminescence assay relative to control; type: cell-based; settings: U-937
Procedure, shortened: (§2)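 U937 cells (endogenous CXCR4) in RPMI with 2% FCS and 10 mM HEPES, 5 × 10^6 cells/ml, preincubated 15 min with compound, then placed above a 5.0 μm filter. The lower chamber held the same compound concentration plus SDF-1. Migration ran 2 h. Migrated cells were quantified by ATP luminescence. Viability was checked under identical conditions. For mode of action, SDF-1 concentration-response curves were run at increasing compound concentrations.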

PBMC = assay: Cytotoxicity against human PBMC infected with HIV1 3B after 96 hrs by celltiter glow assay
[6] = Oral bioavailability in monkey at 3 mg/kg administered as single dose after 24 hrs by liquid chromatography-mass spectroscopy; type: ADME, organism-based, Macaca mulatta; settings: rhesus monkey, in vivo
[7] = biological target: C-X-C chemokine receptor type 4 (Homo sapiens) (UniProt P61073); assay: Noncompetitive antagonist activity at human CXCR4 expressed in HEK293 cells assessed as inhibition of SDF1-induced increase in intracellular calcium level treated 15 mins before agonist challenge measured after 1 hr by FLIPR assay; type: functional, cell-based
[8] = tested on: Human immunodeficiency virus 1; assay: Antiviral activity against HIV1 isolate 05-121771 assessed as inhibition of viral replication after 7 days by scintillation counting; type: functional, organism-based; settings: Human immunodeficiency virus 1, isolate 05-121771, 168 h
[9] = tested on: Human immunodeficiency virus 1; assay: Antiviral activity against HIV1 isolate 05-121800 assessed as inhibition of viral replication after 7 days by scintillation counting; type: functional, organism-based; settings: Human immunodeficiency virus 1, isolate 05-121800, 168 h
[10] = tested on: Human immunodeficiency virus 1; assay: Antiviral activity against HIV1 isolate 05-121802 assessed as inhibition of viral replication after 7 days by scintillation counting; type: functional, organism-based; settings: Human immunodeficiency virus 1, isolate 05-121802, 168 h
[11] = Oral bioavailability in mouse at 3 mg/kg administered as single dose after 24 hrs by liquid chromatography-mass spectroscopy; type: ADME, organism-based; settings: in vivo
[12] = tested on: Human immunodeficiency virus 1; assay: Antiviral activity against HIV1 isolate 05-121777 assessed as inhibition of viral replication after 7 days by scintillation counting; type: functional, organism-based; settings: Human immunodeficiency virus 1, isolate 05-121777, 168 h
[13] = biological target: C-X-C chemokine receptor type 4 (Homo sapiens) (UniProt P61073); assay: Noncompetitive inhibition of CXCR4-mediated chemotaxis in SDF1-stimulated human U937 cells treated 15 mins before SDF1 challenge measured after 2 hrs by luminescence assay; type: cell-based; settings: U-937; procedure, shortened: as §2
HOS = assay: Cytotoxicity against human HOS cells infected with HIV1 3B after 72 hrs by celltiter glow assay; type: cell-based
Cavia porcellus = species on record: Cavia porcellus; assay: Inhibition of guinea pig ileum ACE at 30 uM; type: tissue-based
Procedure, shortened: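 Isolated guinea pig ileum preparation; ACE inhibition measured as maximal inhibition at 30 μM.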

[14] = tested on: Human immunodeficiency virus 1; assay: Antiviral activity against HIV1 3B infected in human HOS cells after 72 hrs by luminescence assay in presence of 1 mg/ml alpha-acid glycoprotein; type: functional, organism-based; settings: Human immunodeficiency virus 1, 3B
[15] = tested on: Human immunodeficiency virus 1; assay: Antiviral activity against HIV1 isolate 05-121799 assessed as inhibition of viral replication after 7 days by scintillation counting; type: functional, organism-based; settings: Human immunodeficiency virus 1, isolate 05-121799, 168 h
[16] = biological target: C-X-C chemokine receptor type 4 (Homo sapiens) (UniProt P61073); assay: Agonist activity at human CXCR4 expressed in HEK293 cells assessed as effect intracellular calcium level after 1 hr by FLIPR assay; type: functional, cell-based
[17] = Half life in dog at 3 mg/kg, po administered as single dose by liquid chromatography-mass spectroscopy; type: ADME, organism-based, Canis lupus familiaris; parameters: dose 3 mg/kg, route oral; settings: in vivo
Procedure, shortened: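 Single oral dose of 3 mg/kg. Plasma was sampled at serial times over 24 h and measured by LC-MS/MS. Half-life was derived by pharmacokinetic analysis.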

[18] = biological target: C-X-C chemokine receptor type 4 (Homo sapiens) (UniProt P61073); assay: Inhibition of CXCR4-mediated chemotaxis in SDF1-stimulated human U937 cells treated 15 mins before SDF1 challenge measured after 2 hrs by luminescence assay; type: cell-based; settings: U-937; procedure, shortened: as §2
[19] = tested on: Human immunodeficiency virus 1; assay: Antiviral activity against HIV1 JRCSF assessed as inhibition of viral replication by cell-based assay; type: functional; settings: JRCSF ISOLATE
[20] = tested on: Human immunodeficiency virus 1; assay: Antiviral activity against HIV1 isolate 05-121775 assessed as inhibition of viral replication after 7 days by scintillation counting; type: functional, organism-based; settings: Human immunodeficiency virus 1, isolate 05-121775, 168 h
[21] = tested on: Human immunodeficiency virus 1; assay: Antiviral activity against HIV1 isolate 05-121796 assessed as inhibition of viral replication after 7 days by scintillation counting; type: functional, organism-based; settings: Human immunodeficiency virus 1, isolate 05-121796, 168 h
[22] = Clearance in mouse at 1 mg/kg, iv administered as single dose after 24 hrs by liquid chromatography-mass spectroscopy; type: ADME, organism-based; parameters: dose 1 mg/kg, route intravenous; settings: in vivo; procedure, shortened: as §1
[23] = tested on: Human immunodeficiency virus 1; assay: Antiviral activity against HIV1 isolate 05-121774 assessed as inhibition of viral replication after 7 days by scintillation counting; type: functional, organism-based; settings: Human immunodeficiency virus 1, isolate 05-121774, 168 h
[24] = tested on: Human immunodeficiency virus 1; assay: Antiviral activity against HIV1 isolate 05-121776 assessed as inhibition of viral replication after 7 days by scintillation counting; type: functional, organism-based; settings: Human immunodeficiency virus 1, isolate 05-121776, 168 h
[25] = tested on: Human immunodeficiency virus 1; assay: Antiviral activity against HIV1 isolate 05-121798 assessed as inhibition of viral replication after 7 days by scintillation counting; type: functional, organism-based; settings: Human immunodeficiency virus 1, isolate 05-121798, 168 h
[26] = tested on: Human immunodeficiency virus 1; assay: Antiviral activity against HIV1 isolate 05-121780 assessed as inhibition of viral replication after 7 days by scintillation counting; type: functional, organism-based; settings: Human immunodeficiency virus 1, isolate 05-121780, 168 h
[27] = Half life in rat at 3 mg/kg, po administered as single dose by liquid chromatography-mass spectroscopy; type: ADME, organism-based; parameters: dose 3 mg/kg, route oral; settings: in vivo
[28] = tested on: Human immunodeficiency virus 1; assay: Antiviral activity against HIV1 isolate 05-121778 assessed as inhibition of viral replication after 7 days by scintillation counting; type: functional, organism-based; settings: Human immunodeficiency virus 1, isolate 05-121778, 168 h

clearance [1]: 4.5 mL/min/kg
IC50 [2]: 1 nM
IC50 [3]: 1 nM
inhibition [4]: 110%
inhibition [5]: 109%
bioavailability [6]: 17%
Activity [7]: Active
IC50 [8]: 1 nM
IC50 [9]: 1 nM
IC50 [10]: 1 nM
bioavailability [11]: 10%
IC50 [12]: 1 nM
inhibition [13]: Active
IC50 [14]: 2.87 nM
IC50 [15]: 1 nM
Activity [16]: inactive
half-life [17]: > 12 h
inhibition [18]: Dose-dependent effect
IC50 [20]: 1 nM
IC50 [21]: 1 nM
clearance [22]: 15.9 mL/min/kg
IC50 [23]: 1 nM
IC50 [24]: 1 nM
IC50 [25]: 1 nM
IC50 [26]: 1 nM
half-life [27]: 8.6 h
IC50 [28]: 1 nM
SMILES: CN1CCN(c2cccc3nc(CN(C)[C@H]4CCCc5cccnc54)c(CO)n23)CC1
IC50 (PBMC): > 1000 nM
IC50 (HOS): > 1000 nM
inhibition (Cavia porcellus): 26%
inhibition [19]: inactive
